Measured values published in ChEMBL document CHEMBL1121375, “Synthesis and structure-function studies of melanocyte stimulating hormone analogues modified in the 2 and 4(7) positions: comparison of activities on frog skin melanophores and melanoma adenylate cyclase” (1980).
Square brackets hold non-standard residues; d marks the D form. Peptide text beside a SMILES is read from it. Nle = CCCC[C@H](N)C(=O)O

Key:
Mus musculus = species: Mus musculus; assay: Relative potency using melanoma adenylate cyclase bioassay system from S-91 melanoma tumors grown in DBA/2J mice; assay type: functional
Method in brief: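 Particulate membrane fraction from S-91 melanoma tumors; 100 μg membrane protein starts the reaction. Medium: 1 mM [α-³²P]ATP, 5 mM MgCl₂, 1 mM cAMP, 0.5 mM IBMX, 1 mM DTT, 20 mM creatine phosphate, 100 U/mL creatine phosphokinase, 10 μM GTP, 30 mM Tris-HCl pH 7.5. 10 min at 30 °C; [³²P]cAMP isolated and counted. Potency from half-maximal response relative to α-MSH.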

[1] = tested on: Melanocortin receptor (Rana berlandieri); assay: Relative potency using frog skin bioassay system

Row | Potency [1] | Compound | Potency (Mus musculus)
1 | 5.2 | CCCC[C@H](NC(=O)[C@H](CCCCN)NC(=O)[C@H](Cc1ccc(O)cc1)NC(=O)[C@@H]1CCCN1C(=O)CNC(=O)[C@H](CCC(=O)O)NC(=O)[C@@H](N)CC(=O)O)C(=O)N[C@@H](CCC(=O)O)C(=O)N[C@@H](Cc1c[nH]cn1)C(=O)N[C@@H](Cc1ccccc1)C(=O)N[C@@H](CCCN=C(N)N)C(=O)N[C@@H](Cc1c[nH]c2ccccc12)C(=O)NCC(=O)N[C@@H](CO)C(=O)N1CCC[C@H]1C(=O)N1CCC[C@H]1C(=O)N[C@@H](CCCCN)C(=O)N[C@@H](CC(=O)O)C(=O)O (H-DEGPYK[Nle]EHFRWGSPPKD-OH) | 4.2
2 | 0.55 | H-DEGPYKMEHFRWGSPPKD-OH | 2.2
3 | 0.82 | CCCC[C@H](NC(=O)[C@H](CO)NC(=O)[C@H](Cc1ccccc1)NC(=O)[C@H](CO)NC(C)=O)C(=O)N[C@@H](CCC(=O)O)C(=O)N[C@@H](Cc1c[nH]cn1)C(=O)N[C@@H](Cc1ccccc1)C(=O)N[C@@H](CCCN=C(N)N)C(=O)N[C@@H](Cc1c[nH]c2ccccc12)C(=O)NCC(=O)N[C@@H](CCCCN)C(=O)N1CCC[C@H]1C(=O)N[C@H](C(N)=O)C(C)C | 0.9
